Values after ≈ are worked out from the molar mass of the structure shown. Active and inactive are the calls of the source. The rule behind the calls is not given here.
Tests used:
[1] = test system: Human alphaherpesvirus 1; assay: Antiviral activity against HSV1 in african green monkey Vero cells assessed as reduction in number of plaques after 66 hrs; type: functional, organism-based
Method in brief: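 Confluent Vero monolayers were seeded at 2 × 10^4 cells/well in DMEM with 10% calf serum. Samples were dissolved in DMSO, diluted in medium and added in triplicate at 100, 50, 20, 10, 5, 2 and 1 µg/ml, with 30 PFU HS-1 per well. Wells were incubated 66 h at 37° under ~15% CO2, then formaldehyde-fixed, crystal violet-stained and scored visually. The value is the lowest concentration giving the stated % plaque reduction.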

[2] = Cytotoxicity against african green monkey Vero cells after 66 hrs; type: cell-based; conditions: chlorocebus sabaeus
Method in brief: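 Confluent Vero monolayers in DMEM with 10% calf serum received triplicate serial dilutions of DMSO-dissolved samples at 1–100 µg/ml, with higher levels where needed. The cytotoxic concentration is reported as CD50.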

[3] = test system: Human alphaherpesvirus 1; assay: Antiviral activity against HSV1 in african green monkey Vero cells assessed as reduction in number of plaques at 0.1 mg/ml after 66 hrs; type: functional; set-up: scale not given: the % may be the effect or the level left
Method in brief: (§1)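 Vero cells seeded at 2 × 10^4 per 200 µl well in DMEM with 10% calf serum, grown to confluence at 37° under ~15% CO2. Medium replaced with compound dilutions in triplicate, each well inoculated with 30 PFU HSV-1. Incubated 66 h, then formaldehyde-fixed and crystal violet-stained. Plaque reduction was scored visually.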

[4] = test system: Human alphaherpesvirus 1; assay: Antiviral activity against HSV1 in african green monkey Vero cells assessed as reduction in number of plaques at 0.005 mg/ml after 66 hrs; type: functional; set-up: scale not given: the % may be the effect or the level left; method in brief: as §1

C[C@@]1(CO)C[C@H](O)C[C@@]2(C)[C@H]1CC[C@H]1C[C@H]3[C@H](O)[C@]12CC[C@]3(C)O
Activity [1]: inactive
CC50 at 66 h [2]: 70 µg/mL (≈ 207 µM)

C[C@@]1(CO)C[C@H](O)C[C@@]2(C)[C@H]1CC[C@H]1C[C@H]3C[C@]12CC[C@]3(C)O
Activity [3]: 67%
CC50 at 66 h [2]: 200 µg/mL (≈ 620 µM)

CC1(C)C[C@H](O)C[C@@]2(C)[C@H]1CC[C@H]1C[C@@]3(O)C[C@]12CC[C@]3(C)O
Activity [3]: 27%
CC50 at 66 h [2]: 150 µg/mL (≈ 465 µM)

CC1(C)C[C@H](O)C[C@@]2(C)[C@H]1CC[C@@]1(O)C[C@H]3C[C@]12CC[C@]3(C)O
Activity [3]: 93%
CC50 at 66 h [2]: 300 µg/mL (≈ 930 µM)

CC1(C)C[C@H](O)C[C@@]2(C)[C@H]1C[C@H](O)[C@@]1(O)C[C@H]3C[C@@]21CC[C@]3(C)O
Activity [1]: inactive
CC50 at 66 h [2]: 40 µg/mL (≈ 118 µM)

CC1(C)C[C@H](O)C[C@@]2(C)[C@H]1CC[C@H]1C[C@H]3C[C@]12CC[C@]3(C)O [STEMODIN]
CC50 at 66 h [2]: 40 µg/mL (≈ 131 µM)

CC1(C)C[C@H](O)C[C@@]2(C)[C@H]1C[C@H](O)[C@H]1C[C@H]3C[C@]12CC[C@]3(C)O
Activity [1]: inactive
CC50 at 66 h [2]: 70 µg/mL (≈ 217 µM)

C[C@@]1(CO)C[C@H](O)C[C@@]2(C)[C@H]1CC[C@@]1(O)C[C@H]3C[C@]12CC[C@]3(C)O
Activity [1]: inactive
CC50 at 66 h [2]: 660 µg/mL (≈ 1950 µM)

CC1(C)C[C@H](O)C[C@@]2(C)[C@H]1C[C@@H](O)[C@H]1C[C@H]3C[C@]12CC[C@]3(C)O
Activity [3]: 33%
CC50 at 66 h [2]: 200 µg/mL (≈ 620 µM)

C[C@]1(CO)C[C@H](O)C[C@@]2(C)[C@H]1CC[C@H]1C[C@H]3C[C@]12CC[C@@]3(O)CO
CC50 at 66 h [2]: > 399 µg/mL

C[C@]1(CO)C[C@H](O)C[C@@]2(C)[C@H]1CC[C@H]1C[C@H]3C[C@]12CC[C@]3(C)O
CC50 at 66 h [2]: > 399 µg/mL

C[C@@]1(CO)[C@H](O)CC[C@@]2(C)[C@H]1CC[C@H]1C[C@@H]3C[C@@]12CC[C@]3(O)CO [APHIDICOLIN]
Activity [4]: 100%
CC50 at 66 h [2]: 200 µg/mL (≈ 591 µM)

— ChEMBL document CHEMBL1150199, “Preparation, characterization, and antiviral activity of microbial metabolites of stemodin” (J Nat Prod, 1991)
